M1 agonist: M1 muscarinic receptor agonists, primary screen, CHO-M1 cells, Fluo-4 calcium, agonist mode; AID 626, 2007; B-score at 10 µM; Fluo-4 calcium fluorescence; hits give high values; hit rate 3% among 64,000; Muscarinic acetylcholine receptor M1;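 active = fluorescence rise, raw or as B-score row- and column-corrected plate score, outside the 99.7% band of its plate's samples, either direction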
Htt clearance: clearance of mutant huntingtin inclusions, primary screen, imaging, HeLa Exon1htt(103Q)mCFP, confocal imaging | aggregate imaging; zero = plate's median compound well | inhibition, % at 1.5 µM | hit rate 0.42% among 47,000;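 active = inhibition of aggregate fluorescence above about 70%, also judged a hit by eye on the cell image, limit read from the data, passing the limit was not always enough; inconclusive = no rule stated for this call; inactive = not judged a hit on image review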;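 note: cells exposed to compound for three days before fixation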
RORA act: activators of orphan receptor RORA, primary screen, cell-based, luminescence | Nuclear receptor ROR-alpha (Homo sapiens), P35398 | CHO-K1 Gal4-RORA LBD luciferase reporter; percent increase over mock-subtracted basal signal | activation, % at 10 µM | hit rate 1.5% among 65,000 | AID 560, 2006;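 active = activation above the mean of all tested compounds plus 3 SD, cut at about 49% in these data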
Target sequence (P35398 whole entry, looked up, the tested form may be a part): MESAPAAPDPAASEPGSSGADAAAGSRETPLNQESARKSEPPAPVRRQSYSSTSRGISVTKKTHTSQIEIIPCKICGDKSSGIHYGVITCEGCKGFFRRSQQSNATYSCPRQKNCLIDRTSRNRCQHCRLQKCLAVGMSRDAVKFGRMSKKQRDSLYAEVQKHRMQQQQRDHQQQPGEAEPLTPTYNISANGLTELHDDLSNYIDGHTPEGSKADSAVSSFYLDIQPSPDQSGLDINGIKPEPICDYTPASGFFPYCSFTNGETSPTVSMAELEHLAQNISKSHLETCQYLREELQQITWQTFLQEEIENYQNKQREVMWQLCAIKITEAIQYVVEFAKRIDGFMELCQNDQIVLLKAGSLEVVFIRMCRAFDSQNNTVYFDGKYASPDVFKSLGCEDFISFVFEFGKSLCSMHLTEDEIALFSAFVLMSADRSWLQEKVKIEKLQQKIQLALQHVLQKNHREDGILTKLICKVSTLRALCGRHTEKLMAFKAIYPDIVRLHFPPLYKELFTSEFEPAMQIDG
D1 mod: D1 CRE-luciferase signal change, two-sided – cell-based, HEK293 D1, dopamine EC30, D1 allosteric modulator project, primary screen; B-score at 10 µM; dopamine EC30 potentiation; actives deviate in either direction; D(1A) dopamine receptor (Homo sapiens), P21728; hit rate 5.9% among 58,000;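 active = luminescence count or its row- and column-corrected plate score outside the 99.7% band of the plate's sample wells, on either side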
SF1 activator: activators of human SF-1, primary screen, cell-based, CHO-K1, Gal4-SF-1 LBD, luciferase luminescence; Steroidogenic factor 1 (Homo sapiens), Q13285; CHO-K1 Gal4-SF-1 LBD luciferase reporter; % increase over DMSO SF-1-specific signal; activation, % at 10 µM; hit rate 1.9% among 65,000;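 active = activation above the mean activation of all tested compounds plus 3 SD, cut at about 50% in these data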
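material = CHO-K1 cells with Gal4–hSF-1 LBD chimera plus Gal4-driven luciferase | compound = 10 µM single point, 1% DMSO | incubation = 20 h compound exposure at 37 °C after 1 h cell settling | measured by = SteadyLite luciferase luminescence | evaluation = percent activation relative to DMSO median and mock-transfected background | control set = DMSO negative control and −SF1 background wells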
M1 antagonist: antagonists of rat M1 muscarinic receptor. Muscarinic acetylcholine receptor M1 (Rattus norvegicus), P08482. CHO-M1 cells, Fluo-4 calcium, ACh EC80 antagonist mode; hits give low values. B-score at 10 µM. hit rate 3.4% among 64,000;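 active = calcium fluorescence response, raw or row-and-column corrected B-score, differing from the plate sample mean either way at a set confidence level, mostly lower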
M1 agonist conf: rat M1 muscarinic receptor agonists, confirmation, CHO-M1 cells, Fluo-4 calcium, duplicate retest | AID 1488, 2009 | fluorescence change (max-min) at 10 µM | Fluo-4 calcium fluorescence, agonist mode; actives lie on both sides | shares compounds with M1 agonist | hit rate 19% among 1,700;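 active = fluorescence change differs from the solvent-only DMSO control mean at a set confidence level in both duplicate runs; inconclusive = differs from solvent-only control mean in just one of two runs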;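 note: an EC20 dose of acetylcholine follows compound addition during the same imaging run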
M4 agonist ctr: agonist activity at rat M4 receptor, confirmation, counter-screen for M1 allosteric modulator project, cell-based, agonist mode; shares compounds with M1 agonist; CHO M4/Gqi5 cells, Fluo-4 calcium fluorescence; actives lie on both sides; fluorescence change (max-min) at 10 µM; hit rate 9% among 1,700; AID 1741, 2009;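 active = fluorescence change differing from the plate's solvent-only control wells at 99.7% confidence in both duplicates, whether higher or lower; inconclusive = differs from solvent controls in only one of two duplicates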
Large screens that a line does not name were inactive (follow-up assays come after a bar, where shown). In the library only some 11% were active in any assay of this set; here they are far more common.

CCC(=O)c1cn(CC(=O)NCc2cccnc2)c2ccccc12	none
C=CCn1c2ccccc2c2nnc(SCc3ccc4nonc4c3)nc21	M1 agonist 2.27 | M1 agonist conf inactive | M4 agonist ctr inactive
COc1ccc(N2CCN(C(=O)c3ccc(NS(=O)(=O)c4ccc(F)c(F)c4)cc3)CC2)cc1	M1 agonist 2.3 (no result: Htt clearance) | M1 agonist conf inactive | M4 agonist ctr inactive
COc1ccc(-n2c(NC(=O)c3ccco3)c(C#N)c3nc4ccccc4nc32)cc1	M1 agonist 27 (no result: Htt clearance) | M1 agonist conf inactive | M4 agonist ctr inactive
O=S(=O)(NCc1ccncc1)c1ccc(Br)s1	M1 agonist 3.7 (no result: Htt clearance) | M1 agonist conf inactive | M4 agonist ctr inactive
CS(=O)(=O)c1ccc2nc(NC(NC(=O)c3ccco3)(C(F)(F)F)C(F)(F)F)sc2c1	none (no result: Htt clearance, D1 mod)
O=C(OCC(=O)N1CCN(C(=O)c2ccco2)CC1)c1cn(-c2ccccc2)nc1-c1ccccc1	M1 agonist 4.54 (no result: Htt clearance) | M1 agonist conf inconclusive | M4 agonist ctr inactive
CC(NC(=O)NC1CCCCC1)C(c1cccs1)N1CCN(C)CC1 (centres undefined)	none (no result: Htt clearance)
C=CCn1c(SCC(=O)c2ccc(OC)cc2)nnc1C(C)NC(=O)c1cccs1 (centres undefined)	M1 agonist -2.82 | M1 agonist conf inconclusive | M4 agonist ctr inactive
c1ccc(-c2nc(CSc3nnc(-c4cccs4)o3)cs2)cc1	none
COc1ccc2cc(C(=O)NCc3ccco3)c(=Nc3ccc(C(=O)O)cc3)oc2c1	M1 agonist 2.7 (no result: Htt clearance) | M1 agonist conf inconclusive | M4 agonist ctr inactive
CCCCCNC(=O)C(C#N)c1nc2ccccc2nc1N1CCCC1 (centres undefined)	M1 agonist 282, M1 antagonist -2.4 | M1 agonist conf 1609 | M4 agonist ctr 1437
Cn1c(=O)[nH]c2cc(Cl)cnc21	M1 agonist 9.1 (no result: D1 mod) | M1 agonist conf inactive | M4 agonist ctr inactive
CCC(Oc1ccccc1)C(=O)Nc1ccc(S(=O)(=O)NCC2CCCO2)cc1 (centres undefined)	M1 agonist -2.17 | M1 agonist conf inactive | M4 agonist ctr inactive
O=c1[nH]cnc2cc(Cl)ccc12	none
Cc1cc2ncn(C3CC(=O)N(Cc4ccccc4)C3=O)c2cc1C (centres undefined)	M1 agonist 5.78 | M1 agonist conf inconclusive | M4 agonist ctr inactive
Cc1cc(-c2ccccc2)nc2[n+]1CCN2C	none
COc1ccc(C(C)=O)c(Oc2nc(CN3CCOCC3)nc3scc(-c4cccs4)c23)c1	M1 agonist 45 | M1 agonist conf inactive | M4 agonist ctr inactive
CCCCC(=O)Nc1ccc2oc(-c3ccncc3)nc2c1	M1 agonist 2.5 | M1 agonist conf inconclusive | M4 agonist ctr inactive
COc1ccc(C2C(C#N)=C(N)SC(N)=C2C#N)cc1OC	M1 agonist 38 (no result: D1 mod) | M1 agonist conf inactive | M4 agonist ctr inactive
CC1CCCCN1S(=O)(=O)c1ccc(C(=O)Nc2nnc(-c3ccccc3Cl)o2)cc1 (centres undefined)	M1 agonist -2.49 (no result: Htt clearance) | M1 agonist conf inconclusive | M4 agonist ctr inactive
Cc1cc(C)nc(-n2nc(C)cc2Nc2ccccc2)n1	none
CCCCN1CCc2c([nH]c3c(C)cccc23)C1=O	none (no result: Htt clearance)
Cc1cc(NC(=O)COC(=O)[C@H](Cc2c[nH]c3ccccc23)NC(=O)c2ccc(F)cc2)no1	none (no result: M1 agonist, RORA act, D1 mod, SF1 activator, M1 antagonist)
O=C(CN(Cc1ccco1)C(=O)CNS(=O)(=O)c1ccc(F)cc1)NCCc1ccccc1	M1 agonist 2.5 (no result: Htt clearance) | M1 agonist conf inconclusive | M4 agonist ctr inconclusive
Cc1ccccc1OC1C(=O)N(Cc2ccc3c(c2)OCO3)C1c1sccc1C (centres undefined)	none (no result: M1 agonist, RORA act, D1 mod, SF1 activator, M1 antagonist)
Cc1ccc(S(=O)(=O)c2c(COC(=O)c3ccc(Cl)cc3)c(-c3ccccc3)nn2C)cc1	none (no result: M1 agonist, RORA act, D1 mod, SF1 activator, M1 antagonist)
CC(C)c1nc(SCC(=O)N2CCOCC2)c2c(=O)n(C)c(=O)n(C)c2n1	M1 agonist 8.3 | M1 agonist conf inactive | M4 agonist ctr inactive
COC(=O)c1cccc(C(=O)Nc2cnc3ccccc3c2)n1	M1 agonist 3.7, SF1 activator 97 | M1 agonist conf inactive | M4 agonist ctr inconclusive
COc1cccc(N2CCN(c3ncnc4c3cnn4-c3ccc(C)cc3C)CC2)c1	M1 agonist 9.74, D1 mod -7.41 | M1 agonist conf inactive | M4 agonist ctr inactive
CC(=O)Nc1cccc(NC(=O)c2oc3ccccc3c2C)c1	M1 agonist 2.3, SF1 activator 51.0 (no result: Htt clearance) | M1 agonist conf inactive | M4 agonist ctr inactive
COc1cccc(-c2nn(C)c3sc(C(=O)NCc4ccco4)cc23)c1	none (no result: Htt clearance)
CCC(=O)Nc1c(C#N)c2nc3ccccc3nc2n1-c1ccccc1C	none (no result: Htt clearance)
COc1ccc2nc(N3CCC(C)CC3)c(C#N)cc2c1	M1 agonist 4 (no result: Htt clearance) | M1 agonist conf inactive | M4 agonist ctr inconclusive
CCOC(=O)C1CCCN(c2ncnc3c2cnn3-c2cccc(C)c2)C1 (centres undefined)	M1 agonist 33.4, M1 antagonist -2.22 (no result: Htt clearance, D1 mod) | M1 agonist conf 282 | M4 agonist ctr inactive
Cn1c(C(=O)OC(C(=O)NC2CCCCC2)c2ccncc2)cc2sccc21 (centres undefined)	none (no result: Htt clearance)
CC(=O)N1C(=O)N(C)C2C1N(C)C(=O)N2C(C)=O (centres undefined)	none (no result: Htt clearance)
O=S(=O)(Nc1cccc2c1ccc1cccn12)c1cccs1	none (no result: M1 agonist, RORA act, D1 mod, SF1 activator, M1 antagonist)
COc1cccc(N2CCN(C3CCCC(C)C3)CC2)c1 (centres undefined)	M1 agonist 3.58 | M1 agonist conf inactive | M4 agonist ctr inactive
O=C(c1ncc[nH]1)c1ccco1	M1 agonist 3.6 (no result: Htt clearance) | M1 agonist conf inactive | M4 agonist ctr inactive
Cn1c(SCC(=O)N2CCCCCC2)nc2c([nH]c3ccccc32)c1=O	none
CCCN(S(=O)(=O)c1ccc(OCC)cc1)S(=O)(=O)c1cccs1	M1 agonist 2.1 (no result: Htt clearance) | M1 agonist conf inconclusive | M4 agonist ctr inactive
